Published values gathered from unrelated publications.
Protocols differ between the studies behind these lines.
Cell line: HCT-116
Observed: cell growth or viability

SMILES | test | setting | IC50
COc1ccc(N(Cc2csc(-c3ccc(Br)cc3)n2)C(=O)CCCCCC(=O)NO)cc1 | MTT | 72 h | 2.21 µM
COc1cccc2c1C(=O)c1c(O)c3c(c(O)c1C2=O)C[C@@](O)(C(=O)CO)C[C@@H]3O[C@H]1C[C@H](N)[C@H](O)[C@H](C)O1 | ATP luminescence | 72 h | 0.98 µM
FC(F)(F)c1ccc(-c2cc(COc3cc(C(F)(F)F)nc4ccccc34)on2)cc1 | MTS | 72 h | > 100 µM
COc1cccc2c1C(=O)c1c(O)c3c(c(O)c1C2=O)C[C@@](O)(C(=O)CO)C[C@@H]3O[C@H]1C[C@H](N)[C@H](O)[C@H](C)O1 | MTT |  | 4.12 µg/mL
Cc1cccc(NC(=O)Cn2cc(COc3ncnc4[nH]cnc34)nn2)c1 | MTT |  | 55.3 µM
Clc1ccc(Cn2nc(-c3ncc(-c4ccccc4)s3)c3ccccc32)c(Cl)c1 |  | 48 h | 404 µM
Cc1cc(NS(=O)(=O)c2ccc(NC(=O)/C(C#N)=C/c3ccc(N4CCOCC4)cc3)cc2)no1 | MTT | 48 h | 67.8 µM
O=c1cc(OCc2cc(-c3ccc(Cl)cc3Cl)no2)c2ccccc2o1 | MTS | 72 h | > 100 µM
Cc1cccc(N=C2C(=O)N(Cc3ccc(Br)cc3)c3ccccc32)c1 | MTT | 48 h | 8.21 µM
COc1ccc(N=C2SCC(=O)N2c2nnc(-c3ccc(C(F)(F)F)cc3N=C3SCC(=O)N3c3ccc(OC)cc3)s2)cc1 | MTT |  | 65.2 µM
Cc1cc(NS(=O)(=O)c2ccc(NC(=O)/C(C#N)=C/c3ccc(N4CCCC4)cc3)cc2)no1 | MTT | 48 h | 98.6 µM
O=[N+]([O-])c1ccc(O)c(C=NNc2ccc(C(F)(F)F)cc2)c1 | MTT | 24 h | 11.3 µM
Cc1ccc(CN2C(=O)C(=Nc3c(C(C)C)cccc3C(C)C)c3ccccc32)cc1 | MTT | 48 h | 30.9 µM
c1ccc(-c2noc(-c3nn(Cc4ccncc4)c4ccccc34)n2)cc1 |  | 48 h | 47.5 µM
O=[N+]([O-])c1cc(I)c(O)c(C=NNc2ccc(C(F)(F)F)cc2)c1 | MTT | 24 h | 9.43 µM
O=P1(C2CCCCC2)CCCCC1 | MTT | 72 h | 13.8 µM
CN1CCc2c(c3ccccc3n2Cc2ccc(C(=O)NO)cc2)C1 | CCK-8 | 48 h | 12 µM
O=[N+]([O-])c1cc(I)c(O)c(C=NNc2ccc(Br)cc2)c1 | MTT | 24 h | 15.3 µM
O=C1CS/C(=N\c2cc(C(F)(F)F)ccc2-c2nnc(N3C(=O)CS/C3=N\c3cc(O)cc(Br)c3)s2)N1c1cc(O)cc(Br)c1 | MTT |  | 78.1 µM

SMILES | test | setting | IC50
COc1cccc2c1C(=O)c1c(O)c3c(c(O)c1C2=O)C[C@@](O)(C(=O)CO)C[C@@H]3O[C@H]1C[C@H](N)[C@H](O)[C@H](C)O1 |  | 96 h | 0.00382 µM
COc1ccc(NC(=S)N/N=C/c2cccc3cc4ccccc4nc23)cc1 | MTT | 48 h | > 50 µM
N#Cc1ccc(-c2cc(CNc3cccc4cccnc34)on2)cc1 | MTS | 72 h | > 100 µM
O=C1Nc2ccccc2C1=Nc1ccccc1I | MTT | 48 h | 31.5 µM
COc1ccc(N(Cc2csc(-c3ccccc3)n2)C(=O)CCCCCC(=O)NO)cc1 | MTT | 72 h | 1.12 µM
Cc1cc2c(C(=O)O)cccc2n1-c1nc2c(c(NCc3ccccc3)n1)CCCN2 | ATP luminescence | 72 h | 0.4 µM
O=C(CSc1nc2ccccc2s1)N/N=C/c1ccc(OCC(=O)Nc2ccc([N+](=O)[O-])cc2)cc1 | MTS | 72 h | 52.9 µM
Cc1cc2c(C(N)=O)cccc2n1-c1nc2c(c(OCc3ccccc3)n1)CCCN2 | ATP luminescence | 72 h | 3.4 µM
FC(F)(F)c1ccc(-c2noc(-c3nn(Cc4ccc(Cl)cc4Cl)c4ccccc34)n2)cc1 |  | 48 h | 137 µM
COc1cccc(N=C2SCC(=O)N2c2nnc(-c3ccc(C(F)(F)F)cc3N=C3SCC(=O)N3c3cccc(OC)c3)s2)c1 | MTT |  | 71.4 µM
O=C(C=Cc1cccs1)c1ccc(OCCOc2ccc(C(=O)C=Cc3cccs3)cc2)cc1 | MTT | 48 h | 18.1 µM
CC1(P2(=O)CCCCC2)C=CCC=C1 | MTT | 72 h | > 100 µM
O=C1C(=Nc2ccccc2I)c2ccccc2N1Cc1ccc(Br)cc1 | MTT | 48 h | 1.33 µM
O=C1CS/C(=N\c2cc(C(F)(F)F)ccc2-c2nnc(N3C(=O)CS/C3=N\c3ccc(-c4ccccc4)cc3)s2)N1c1ccc(-c2ccccc2)cc1 | MTT |  | 92.3 µM
CCC(C(=O)N1C(=O)C(=Nc2ccc(Cl)cc2Br)c2ccccc21)c1ccccc1 (centres unmarked) | MTT | 48 h | 30.9 µM
Cc1cc2c(C(N)=O)cccc2n1-c1nc2c(c(NCc3ccccc3)n1)CCCN2 | ATP luminescence | 72 h | 0.7 µM
O=C1CS/C(=N\c2ccc(F)cc2O)N1c1nnc(-c2ccc(C(F)(F)F)cc2/N=C2\SCC(=O)N2c2ccc(F)cc2O)s1 | MTT |  | 17.2 µM
Cc1cc(C)n(Cn2ccnc2)n1 | MTT | 24 h | 21.3 µM
O=[N+]([O-])c1cc(I)c(O)c(C=NNc2ccccc2)c1 | MTT | 24 h | 6.34 µM

SMILES | test | setting | IC50
Cc1cc(C)n(Cn2cnc3ccccc32)n1 | MTT | 24 h | 70.2 µM
CC(=O)O[C@@H]1[C@@H](OC(C)=O)[C@H](OC(C)=O)CO[C@H]1n1cc(Cn2c(C(C)=O)nc3ccccc32)nn1 | LDH | 48 h | 7.74 µM
COc1cc(N=C2C(=O)Nc3ccccc32)cc(OC)c1 | MTT | 48 h | 24.4 µM
O=c1[nH]cc(F)c(=O)[nH]1 | MTT | 72 h | 3.09 µM
S=C(N/N=C/c1cccc2cc3ccccc3nc12)Nc1ccccc1 | MTT | 48 h | > 50 µM
CC(C)c1ccc(/C=C2\N=C(SCC(=O)c3ccccc3)N(c3ccccc3)C2=O)cc1 | MTT |  | 83.7 µg/mL
O=c1cc(OCc2cc(-c3ccccn3)no2)c2ccccc2o1 | MTS | 72 h | > 100 µM
O=C(C=Cc1ccc(OCCOc2ccc(C=CC(=O)c3cccs3)cc2)cc1)c1cccs1 | MTT | 48 h | 17.1 µM
Fc1ccc2c(-c3nnc(Cc4ccccc4)[nH]3)nn(Cc3ccc(Cl)cc3Cl)c2c1 |  | 48 h | 22 µM
c1ccc(-c2cc(CNc3cccc4cccnc34)on2)cc1 | MTS | 72 h | > 100 µM
CC(=O)OC[C@H]1O[C@@H](n2cc(Cn3c(C(C)=O)nc4ccccc43)nn2)[C@H](OC(C)=O)[C@@H](OC(C)=O)[C@H]1OC(C)=O | LDH | 48 h | 6.49 µM
O=C1C(=Nc2ccccc2I)c2ccccc2N1Cc1ccc([N+](=O)[O-])cc1 | MTT | 48 h | 1.7 µM
O=C(CSc1nc2ccccc2s1)N/N=C/c1ccc(OCC(=O)Nc2cccc([N+](=O)[O-])c2)cc1 | MTS | 72 h | 13.3 µM
Cc1cc2c(C(N)=O)cncc2n1-c1nc2c(c(NCc3ccccc3)n1)CCCN2 | ATP luminescence | 72 h | 1.2 µM
FC(F)(F)c1cc(OCc2cc(-c3ccc(Cl)cc3Cl)no2)c2ccccc2n1 | MTS | 72 h | > 100 µM
Cc1nnc(-c2nn(Cc3ccc(Cl)cc3Cl)c3ccccc23)o1 |  | 48 h | 48.4 µM
CC(=O)OC[C@H]1O[C@@H](n2cc(Cn3c(C(=O)/C=C/c4ccc(F)cc4)nc4ccccc43)nn2)[C@H](OC(C)=O)[C@@H](OC(C)=O)[C@H]1OC(C)=O | LDH | 48 h | 6.49 µM
CC(C)c1cccc(C(C)C)c1N=C1C(=O)N(Cc2ccccc2)c2ccccc21 | MTT | 48 h | 11.7 µM
